ChEMBL document CHEMBL2040725, “In vitro and in vivo biological evaluation of new 4,5-disubstituted 1,2,3-triazoles as cis-constrained analogs of combretastatin A4” (Eur J Med Chem, 2012)
pIC50: −log10 of the molar value. The source made the active and inactive calls. The rule behind the calls is not given here.

Tests used:
[1] = Inhibition of tubulin polymerization preincubated for 45 mins before GTP addition measured after 2 hrs by DAPI-based fluorescenct assay
How it was run: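 Tubulin (97% pure, 1 mg/ml final) in PME buffer (100 mM PIPES, MgSO₄, 2 mM EGTA) with 10 µM DAPI. Compounds from 30 µM in 3-fold decrements, triplicate wells, colchicine as full-inhibition control. 45 min preincubation at room temperature, then 1 mM GTP added and held 2 h at 37 °C. Fluorescence read at ex 360/em 450 nm. Percent inhibition taken relative to colchicine; IC50 = 50% inhibition.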

[2] = Antivascular activity against human EAhy926 cells assessed as the minimum concentration required to elicit rounding up of cells after 2 hrs by microscopic analysis; assay type: functional, EA.hy 926
How it was run: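 EAhy 926 cells (HUVEC fused with A549) grown in DMEM with 10% FBS, 2 mM L-glutamine and antibiotics. Top concentration 100 µM, then two-fold serial dilutions. Wells photographed at 100× and 200×. Value = lowest concentration rounding up >15% of cells per field; 1% DMSO control.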

[3] = test system: B16; assay: Cytotoxicity against mouse B16 cells assessed as cell viability after 48 hrs by MTT assay; assay type: functional, cell-based; settings: B16, 48 h
How it was run: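 Murine B16 melanoma cells in DMEM with 10% FBS, 2 mM L-glutamine and antibiotics, 37 °C, 5% CO₂. Incubated 48 h, then MTT read at 562 nm with background subtraction. IC50 from concentration-response curves.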

[4] = Toxicity in mouse ip dosed BALB/cJRj mouse allografted with mouse Colon 26 cells compound administered on days 3-7 and 10-14 post implantation relative to control; assay type: organism-based; settings: in vivo
How it was run: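 Female BALB/cJRj mice (~18 g) with bilateral subcutaneous axillary Colon 26 fragments (30-60 mg) implanted on day 0; 5 mice/group. Daily fresh doses in saline with 5% DMSO and 5% polysorbate 80, given ip on days 3-7 and 10-14; solvent-treated controls. Mice weighed daily and checked for clinical toxicity signs; tumours measured daily by caliper.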

[5] = test system: Colon 26; assay: Antitumor activity against mouse Colon 26 cells allografted in BALB/cJRj mouse assessed as reduction in tumor volume at 100 mg/kg, ip administered on days 3-7 and 10-14 post implantation relative to control; assay type: functional; parameters: scale not given: the % may be the effect or the level left; settings: route intraperitoneal
How it was run: (§1)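 Female BALB/cJRj mice (about 18 g), 5 per group. Colon 26 tumor fragments (30-60 mg) implanted s.c. bilaterally in the axilla on day 0. Dosing i.p. on days 3-7 and 10-14 in saline with 5% DMSO and 5% polysorbate 80, 0.2 ml. Tumors measured daily by caliper, volume = length × width² × 0.5. %T/C = median treated/control, taken when control tumors reached 1500 mm³. T-C growth delay also recorded.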

[6] = test system: EA.hy 926; assay: Antivascular activity against human EAhy926 cells assessed as rounding up of cells at 1 uM after 2 hrs by microscopic analysis; assay type: functional, cell-based
[7] = test system: Colon 26; assay: Antitumor activity against mouse Colon 26 cells allografted in BALB/cJRj mouse assessed as tumor growth delay time at 100 mg/kg, ip administered on days 3-7 and 10-14 post implantation relative to control; assay type: functional; settings: route intraperitoneal; how it was run: as §1
[8] = test system: Colon 26; assay: Antitumor activity against mouse Colon 26 cells allografted in BALB/cJRj mouse assessed as tumor growth delay time at 150 mg/kg, ip administered on days 3-7 and 10-14 post implantation relative to control; assay type: functional; settings: route intraperitoneal; how it was run: as §1
[9] = test system: Colon 26; assay: Antitumor activity against mouse Colon 26 cells allografted in BALB/cJRj mouse assessed as reduction in tumor volume at 150 mg/kg, ip administered on days 3-7 and 10-14 post implantation relative to control; assay type: functional; parameters: scale not given: the % may be the effect or the level left; settings: route intraperitoneal; how it was run: as §1

SMILES	pIC50 [1]	Activity [2] [µM]	pIC50 [3]	MTD [4] [mg/kg]	Activity [5] [%]	Activity [6]	Time [7] [days]	Time [8] [days]	Activity [9] [%]
COc1cc(-c2nn[nH]c2Cc2cc(OC)c(OC)c(OC)c2)ccc1O	< 4.52	>100	< 4.00	–	–	–	–	–	–
COc1ccc(-c2nn[nH]c2Cc2cc(OC)c(OC)c(OC)c2)cc1O	5.92	0.13	5.80	100	60	Active	2.7	–	–
COc1cc(/C=C(/Cc2cc(OC)c(OC)c(OC)c2)[N+](=O)[O-])ccc1O	< 4.52	6.3	5.59	–	–	–	–	–	–
COc1cc(Cc2[nH]nnc2-c2ccc(Cl)cc2Cl)cc(OC)c1OC	< 4.52	>100	4.38	–	–	–	–	–	–
COc1ccc(/C=C(/Cc2cc(OC)c(OC)c(OC)c2)[N+](=O)[O-])cc1O	6.05	0.2	5.40	150	–	–	–	2	52
COc1cc(-c2nn[nH]c2Cc2c[nH]c3ccccc23)cc(OC)c1OC	< 4.52	50	4.97	–	–	–	–	–	–
COc1ccc(-c2nn[nH]c2Cc2cc(OC)c(OC)c(OC)c2)cc1[N+](=O)[O-]	< 4.52	25	4.30	–	–	–	–	–	–
COc1ccc(/C=C\c2cc(OC)c(OC)c(OC)c2)cc1O [COMBRETASTATIN A4]	6.52	0.006	8.52	–	–	–	–	–	–
COc1cc(Cc2[nH]nnc2-c2ccc3c(c2)OCO3)cc(OC)c1OC	< 4.52	25	4.42	–	–	–	–	–	–

Further lines, with some results ahead:

pIC50 [1]	SMILES	Activity [2] [µM]	pIC50 [3]	MTD [4] [mg/kg]	Activity [5] [%]	Activity [6]	Time [7] [days]	Time [8] [days]	Activity [9] [%]
4.66	COc1cc(C/C(=C/c2ccc(Cl)cc2Cl)[N+](=O)[O-])cc(OC)c1OC	3.1	5.59	–	–	–	–	–	–
4.98	COc1cc(C/C(=C/c2ccc3c(c2)OCO3)[N+](=O)[O-])cc(OC)c1OC	0.4	5.52	–	–	–	–	–	–
4.65	COc1cc(/C=C(/Cc2cc(OC)c(OC)c(OC)c2)[N+](=O)[O-])cc(OC)c1OC	6.3	5.48	–	–	–	–	–	–
6.05	COc1ccc(C/C(=C/c2cc(OC)c(OC)c(OC)c2)[N+](=O)[O-])cc1O	0.6	5.54	–	–	–	–	–	–
4.63	COc1cc(/C=C(/Cc2cc(OC)c(OC)c(OC)c2)[N+](=O)[O-])cc(OC)c1O	12.5	5.49	–	–	–	–	–	–
4.92	COc1ccc(-c2nn[nH]c2Cc2cc(OC)c(OC)c(OC)c2)cc1F	2.5	4.51	–	–	–	–	–	–
5.77	COc1ccc(Cc2[nH]nnc2-c2cc(OC)c(OC)c(OC)c2)cc1O	0.6	4.64	–	–	–	–	–	–
5.28	COc1cc(/C=C(/Cc2c[nH]c3ccccc23)[N+](=O)[O-])cc(OC)c1OC	1.6	5.26	–	–	–	–	–	–
5.74	COc1ccc(-c2nn[nH]c2Cc2cc(OC)c(OC)c(OC)c2)cc1N	0.2	4.83	–	–	–	–	–	–
5.05	COc1ccc(/C=C(/Cc2cc(OC)c(OC)c(OC)c2)[N+](=O)[O-])cc1[N+](=O)[O-]	3	5.46	–	–	–	–	–	–
4.81	COc1cc(C/C(=C/c2ccc(Cl)c(Cl)c2)[N+](=O)[O-])cc(OC)c1OC	3.1	5.34	–	–	–	–	–	–
5.80	COc1ccc(/C=C(/Cc2cc(OC)c(OC)c(OC)c2)[N+](=O)[O-])cc1F	0.8	5.54	–	–	–	–	–	–
